Bioassay records: PubChem BioAssay, The Scripps Research Institute Molecular Screening Center
NPY Y1 blocker: antagonists of human neuropeptide Y receptor Y1 | actives 1% (n = 200,000) | HEK293-CNG Y1 cells, membrane potential fluorescence; NPY at EC95, then isoproterenol | inhibition, % at 3.6 µM | P25929 | AID 1040;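 active means inhibition above the campaign mean inhibition of all tested compounds plus 3 SD, cut at about 20% in these data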
Target sequence (P25929 whole entry, looked up): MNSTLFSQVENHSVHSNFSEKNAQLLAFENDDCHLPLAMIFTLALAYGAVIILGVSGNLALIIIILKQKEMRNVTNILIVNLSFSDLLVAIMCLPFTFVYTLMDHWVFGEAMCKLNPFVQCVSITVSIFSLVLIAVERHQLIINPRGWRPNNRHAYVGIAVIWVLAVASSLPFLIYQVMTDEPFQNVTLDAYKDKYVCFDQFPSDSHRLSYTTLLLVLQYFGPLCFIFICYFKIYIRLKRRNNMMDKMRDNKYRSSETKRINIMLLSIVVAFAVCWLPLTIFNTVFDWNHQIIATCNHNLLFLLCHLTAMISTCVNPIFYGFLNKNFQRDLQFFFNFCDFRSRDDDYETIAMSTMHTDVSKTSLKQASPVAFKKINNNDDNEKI
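Assay system: HEK293 Y1/CNG channel cell line; Doses: single compound dose of 3.6 µM, 0.4% DMSO; Timing: dye 3 h, compound 60 min room temperature, stimulation 45 min; Technique: Membrane-potential fluorescent dye readout; Measure: % inhibition of NPY effect.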
NPY-Y2 PAM-ag: potentiators or agonists of human neuropeptide Y receptor Y2; cells expressing NPY-Y2, potentiator/agonist read-out; actives 0.45% (n = 220,000); P49146; activation, % at 3.6 µM; AID 1359; in the data active means activation above about 27%;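 further: cells stimulated with NPY near EC25 plus isoproterenol at EC100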
NPY-Y1 PAM-ag: human NPY-Y1 potentiation or agonism, primary screen | P25929 | NPY-Y1 expressing cells, potentiator/agonist activation | activation, % at 3.6 µM | actives 0.37% (n = 220,000) | AID 1304; in the data active means activation above about 33%, passing the limit was not always enough;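 further: cells stimulated with NPY at EC10 then isoproterenol at EC100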
NPY-Y2 antag: blocks the human neuropeptide Y Y2 receptor. NPY-Y2 expressing cells, antagonist mode. AID 793. actives 0.99% (n = 140,000). inhibition, % at 2.7 µM; in the data active means inhibition above about 17%
Numbers stand for hits; n = inactive; x = not tested or not shown. A selection: hits, their analogues and other compounds. The true share with any hit is near 1.8%.

SMILES	NPY Y1 blocker	NPY-Y2 PAM-ag	NPY-Y1 PAM-ag	NPY-Y2 antag
O=S(=O)(c1cnc(Cl)c(Cl)c1)N1CCCc2ccccc21	n	n	n	n
Cc1nn(-c2cc(N3CCCCCC3)ccc2[N+](=O)[O-])c(=O)c2ccccc12	n	41.4	84.8	n
CCOC(=O)CSc1nc2ccccc2c(=O)n1CC(C)C	20	n	n	x
OC(CNC1Cc2ccccc2C1)COc1ccc(F)cc1 (stereo not given)	x	74	85	x
O=C(OCc1nnc(-c2ccccc2)o1)c1ccc2c(c1)OCCO2	n	n	n	20
CCCC(c1nnnn1C1CCCCC1)N1CCN(C2CCCC2)CC1 (stereo not given)	n	n	n	n
Cc1ccc(OCC(=O)Nc2ccc([N+](=O)[O-])cn2)cc1C	25	n	n	n
Cc1ccccc1OCC(O)CN(Cc1ccccc1O)C1CCCCC1 (stereo not given)	20	n	n	x
Cc1ccc(NC(=O)c2ccccc2OCC(=O)Nc2cccc(Cl)c2C)nc1	n	n	n	x
CN(C)CCCN(C(=O)c1sc2ccccc2c1Cl)c1nc2c(F)cccc2s1	20	n	n	18
Cn1c(O)c(C=Nc2ccc(Br)cc2)sc1=O	n	n	n	x
CC(C)COP(=O)(OCC(C)C)C(Nc1ccccc1)c1ccc(F)cc1 (stereo not given)	31.3	n	n	22.6
Cc1cccc(OCC(=O)O/N=C(\N)Cc2ccc(Cl)cc2)c1	n	n	n	23
Cc1c(C(=O)O)sc2nc(CSc3ncc(C(F)(F)F)cc3Cl)[nH]c(=O)c12	x	n	n	x
C/C(=N\N=C(N)N)c1ccc(C)c(C)c1	x	n	n	x
O=C(NC1CCCCCC1)c1cc(S(=O)(=O)N2CCCCC2)ccc1N1CCOCC1	21.0	n	n	x
CC(C)CNC(=O)c1cnn2c(C(F)(F)F)cc(C(F)(F)F)nc12	x	n	n	x
O=C(CNS(=O)(=O)c1cccc(Cl)c1)Nc1ccc(-c2nc3ccccc3s2)cc1	n	n	n	n
N#Cc1cccc(C#N)c1Oc1ccc(N)cc1	x	n	n	x
CCN(CC)Cc1cc(CCNC(=O)c2ccc(Cl)cc2)ccc1O	n	n	n	n
Cc1[nH]c2ccccc2c1SCC(=O)O	n	n	n	n
O=C(O)COC(=O)C1C(c2ccccc2)C(C(=O)O)C1c1ccccc1 (stereo not given)	n	n	n	x
O=C(O)[C@H]1CCCC[C@H]1C(=O)Nc1ccc(Nc2ccccc2)cc1	n	34.0	48.6	n
CCOc1cccc2sc(N(CCCN(C)C)C(=O)c3ccc(S(=O)(=O)N(C)c4ccccc4)cc3)nc12	21	n	n	x
O=C(Nc1cc(C(=O)N2CCCC2)ccc1N1CCCC1)c1ccccc1F	n	39	44	n
SMILES	NPY Y1 blocker	NPY-Y2 PAM-ag	NPY-Y1 PAM-ag	NPY-Y2 antag
COCc1c(C(=O)OC/C(O)=C(\C#N)c2nc3ccccc3[nH]2)oc2ccccc12	20.4	n	n	x
COc1ccccc1/C=N\N=C(\N)c1ccccn1	n	n	n	n
FC(F)(F)c1ccc(-c2n[nH]c(=S)o2)nc1	x	n	n	x
N#CC1=C(N)Oc2n[nH]c(-c3ccncc3)c2C1c1ccsc1 (stereo not given)	n	n	n	n
NC(=O)c1nsc(C(=O)N(c2cccc(F)c2)C(C(=O)NCC2CCCO2)c2cccs2)c1N (stereo not given)	n	n	n	x
COC(=O)c1[nH]c2ccccc2c1NC(=O)CN1CCN(C/C=C/c2ccccc2)CC1	n	n	n	n
COC(=O)c1sccc1NC(=O)CC1C(=O)NCCN1C(=O)c1ccc(C)c(C)c1 (stereo not given)	x	n	n	x
C1CCc2c(nc3nnnn3c2NCC2CC2)C1	x	n	n	x
CCNc1nc(NC(C)(C)C)nc(N2CCCCC2)n1	n	29.7	50.1	x
CC(Sc1nnc(-c2ccc(Cl)cc2Cl)n1Cc1ccccc1)C(=O)Nc1nccs1 (stereo not given)	25.9	n	n	29.3
Cc1ccc(OCC(=O)O/N=C(\N)Cc2ccc(Cl)cc2)cc1	22	n	n	21
CCOC(=O)c1cc(-c2ccccc2)nc2c1c(C)nn2-c1ccccn1	49	n	n	60
O=C(CSc1cccs1)Nc1ccc(Cl)cc1	x	n	n	x
Cc1ccc(CN2CC(C(=O)Nc3ccc(F)c([N+](=O)[O-])c3)CC2=O)cc1 (stereo not given)	n	70	81	x
Cc1cccc(C)c1NC(=O)C[N+](C)(C)CC(O)COc1cccc2ccccc12 (stereo not given)	n	66.2	97.9	x
CCOc1cccc2sc(NN)nc12	n	n	37.7	x
O=C(CSc1nnc(-c2cccs2)n1CC1CCCO1)N1CCCC1 (stereo not given)	n	n	n	x
O=C(O)C(Cc1ccccc1)N1C(=O)/C(=C/c2cccc3ccccc23)SC1=S (stereo not given)	n	n	n	19.9
CCC(NC(C)C)C(O)c1ccc(O)c2[nH]c(=O)ccc12 (stereo not given)	n	69	76	n
COc1cccc(CNn2cnnc2)c1OCc1ccc(F)cc1	n	n	n	n
COC(=O)CSc1nnc(-c2ccc(NS(=O)(=O)c3ccccc3)cc2)o1	n	91	40	n
N#CC1=C(N)Oc2n[nH]c(-c3ccccc3)c2C1c1ccsc1 (stereo not given)	36.3	n	n	n
Cc1ccc(-c2[nH]nc(N)c2N=Nc2cccc(Cl)c2C)cc1	n	n	46	n
Cc1cccc2c(=O)c(C(=O)N3CCCCCC3)c[nH]c12	21	n	n	22
CC(=O)c1cccc(NC(=O)C(C)N2CCc3ccccc3C2)c1 (stereo not given)	x	n	n	x
CCOC(=O)c1cc(-c2ccc(OC)cc2F)nc2c1c(C)nn2CCC#N	26	n	n	20
CC(C)CCOC(=O)/C(=C/c1ccco1)NC(=O)/C=C/c1ccccc1	21	n	n	18
CN(C)C(=O)C1C2NC(=S)N(c3ccc(Cl)cc3)C1(C)Oc1ccc(Cl)cc12 (stereo not given)	n	89	92	x
CCN(CC)c1ccc(CNc2nc3ccccc3n2CCN2CCCCC2)cc1	n	43.5	45.1	x
Cn1c(Oc2ccccc2NCc2cc(Br)ccc2O)cc(=O)n(C)c1=O	n	n	n	n
